Test system: HEK-293T
Assay: Multiplex assay against HEK293T;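 as to Population Tubulin-Different-Phenotype (%): share of the cells with healthy nuclei that show this phenotype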
Assay type: toxicity, cell-based
Conditions: human
In short: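 On a CQ1 microscope at 37°C and 5% CO2, live cells were imaged after compound addition. They had been stained at seeding with Hoechst33342, BioTracker Green Microtubule Cytoskeleton Dye, MitoTracker Red and Annexin V Alexa Fluor 680. CellPathfinder machine-learning gating assigned cells to Hoechst high-intensity objects or normal cells, normal cells to healthy, pyknosed or fragmented nuclei, and pyknosed cells to mitotic or apoptotic. Tubulin, mitochondrial-mass and membrane-permeability phenotypes are per cents of healthy-nucleus cells.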

[1] = 12 h, 1 µM, compound concentration 1 uM, replicate 1
[2] = 12 h, 1 µM, compound concentration 1 uM, replicate 2
[3] = 12 h, 10 µM, compound concentration 10 uM, replicate 1
[4] = 12 h, 10 µM, compound concentration 10 uM, replicate 2
[5] = 24 h, 1 µM, compound concentration 1 uM, replicate 1
[6] = 24 h, 1 µM, compound concentration 1 uM, replicate 2
[7] = 24 h, 10 µM, compound concentration 10 uM, replicate 1
[8] = 24 h, 10 µM, compound concentration 10 uM, replicate 2
[9] = 48 h, 1 µM, compound concentration 1 uM, replicate 1
[10] = 48 h, 1 µM, compound concentration 1 uM, replicate 2
[11] = 48 h, 10 µM, compound concentration 10 uM, replicate 1
[12] = 48 h, 10 µM, compound concentration 10 uM, replicate 2

## N#CCNC(=O)c1ccc(-c2ccnc(Nc3ccc(N4CCOCC4)cc3)n2)cc1 [MOMELOTINIB]
[1]
  Population Apoptotic (%): 35%
  Population Fragmented Nuclei (%): 8%
  Population Healthy Nuclei (%): 53%
  Population Hoechst High Intensity Objects (%): 12%
  Population Membrane Permeable-Phenotype (%): 0%
  Population Mitochondria Different-Phenotype (%): 61%
  Population Mitotic Cells (%): 64%
  Population Normal (%): 87%
  Population Pyknosed Nuclei (%): 38%
  Population Tubulin-Different-Phenotype (%): 33%
  Total Cell Count: 303
[2]
  Population Apoptotic (%): 8%
  Population Fragmented Nuclei (%): 9%
  Population Healthy Nuclei (%): 52%
  Population Hoechst High Intensity Objects (%): 2%
  Population Membrane Permeable-Phenotype (%): 10%
  Population Mitochondria Different-Phenotype (%): 9%
  Population Mitotic Cells (%): 91%
  Population Normal (%): 97%
  Population Tubulin-Different-Phenotype (%): 21%
  Total Cell Count: 198
[3]
  Population Apoptotic (%): 32%
  Population Fragmented Nuclei (%): 6%
  Population Healthy Nuclei (%): 54%
  Population Hoechst High Intensity Objects (%): 6%
  Population Membrane Permeable-Phenotype (%): 4%
  Population Mitochondria Different-Phenotype (%): 70%
  Population Mitotic Cells (%): 67%
  Population Normal (%): 93%
  Population Pyknosed Nuclei (%): 38%
  Population Tubulin-Different-Phenotype (%): 62%
  Total Cell Count: 432
[4]
  Population Apoptotic (%): 10%
  Population Fragmented Nuclei (%): 9%
  Population Healthy Nuclei (%): 29%
  Population Hoechst High Intensity Objects (%): 5%
  Population Membrane Permeable-Phenotype (%): 11%
  Population Mitochondria Different-Phenotype (%): 21%
  Population Mitotic Cells (%): 89%
  Population Normal (%): 94%
  Population Pyknosed Nuclei (%): 60%
  Population Tubulin-Different-Phenotype (%): 42%
  Total Cell Count: 251
[5]
  Population Apoptotic (%): 38%
  Population Fragmented Nuclei (%): 9%
  Population Healthy Nuclei (%): 58%
  Population Hoechst High Intensity Objects (%): 9%
  Population Membrane Permeable-Phenotype (%): 1%
  Population Mitochondria Different-Phenotype (%): 44%
  Population Mitotic Cells (%): 62%
  Population Normal (%): 90%
  Population Pyknosed Nuclei (%): 31%
  Population Tubulin-Different-Phenotype (%): 34%
  Total Cell Count: 349
[6]
  Population Apoptotic (%): 10%
  Population Fragmented Nuclei (%): 10%
  Population Healthy Nuclei (%): 63%
  Population Hoechst High Intensity Objects (%): 1%
  Population Membrane Permeable-Phenotype (%): 14%
  Population Mitochondria Different-Phenotype (%): 9%
  Population Mitotic Cells (%): 89%
  Population Normal (%): 98%
  Population Pyknosed Nuclei (%): 26%
  Population Tubulin-Different-Phenotype (%): 18%
  Total Cell Count: 260
[7]
  Population Apoptotic (%): 31%
  Population Fragmented Nuclei (%): 5%
  Population Healthy Nuclei (%): 58%
  Population Hoechst High Intensity Objects (%): 6%
  Population Membrane Permeable-Phenotype (%): 3%
  Population Mitochondria Different-Phenotype (%): 71%
  Population Mitotic Cells (%): 68%
  Population Normal (%): 93%
  Population Pyknosed Nuclei (%): 36%
  Population Tubulin-Different-Phenotype (%): 88%
  Total Cell Count: 423
[8]
  Population Apoptotic (%): 17%
  Population Fragmented Nuclei (%): 9%
  Population Healthy Nuclei (%): 41%
  Population Hoechst High Intensity Objects (%): 4%
  Population Membrane Permeable-Phenotype (%): 15%
  Population Mitochondria Different-Phenotype (%): 25%
  Population Mitotic Cells (%): 82%
  Population Normal (%): 95%
  Population Pyknosed Nuclei (%): 49%
  Population Tubulin-Different-Phenotype (%): 78%
  Total Cell Count: 239
[9]
  Population Apoptotic (%): 43%
  Population Fragmented Nuclei (%): 19%
  Population Healthy Nuclei (%): 67%
  Population Hoechst High Intensity Objects (%): 4%
  Population Membrane Permeable-Phenotype (%): 3%
  Population Mitochondria Different-Phenotype (%): 16%
  Population Mitotic Cells (%): 56%
  Population Normal (%): 95%
  Population Pyknosed Nuclei (%): 13%
  Population Tubulin-Different-Phenotype (%): 15%
  Total Cell Count: 535
[10]
  Population Apoptotic (%): 14%
  Population Fragmented Nuclei (%): 13%
  Population Healthy Nuclei (%): 76%
  Population Hoechst High Intensity Objects (%): 3%
  Population Membrane Permeable-Phenotype (%): 13%
  Population Mitochondria Different-Phenotype (%): 5%
  Population Mitotic Cells (%): 85%
  Population Normal (%): 96%
  Population Pyknosed Nuclei (%): 9%
  Population Tubulin-Different-Phenotype (%): 20%
  Total Cell Count: 437
[11]
  Population Apoptotic (%): 37%
  Population Fragmented Nuclei (%): 18%
  Population Healthy Nuclei (%): 69%
  Population Hoechst High Intensity Objects (%): 8%
  Population Membrane Permeable-Phenotype (%): 2%
  Population Mitochondria Different-Phenotype (%): 46%
  Population Mitotic Cells (%): 62%
  Population Normal (%): 91%
  Population Pyknosed Nuclei (%): 11%
  Population Tubulin-Different-Phenotype (%): 79%
  Total Cell Count: 471
[12]
  Population Apoptotic (%): 27%
  Population Fragmented Nuclei (%): 14%
  Population Healthy Nuclei (%): 59%
  Population Hoechst High Intensity Objects (%): 4%
  Population Membrane Permeable-Phenotype (%): 13%
  Population Mitochondria Different-Phenotype (%): 24%
  Population Mitotic Cells (%): 72%
  Population Normal (%): 95%
  Population Pyknosed Nuclei (%): 25%
  Population Tubulin-Different-Phenotype (%): 74%
  Total Cell Count: 253
